Reference: ChEMBL document CHEMBL1811876 (J Med Chem, 2011)
Calls of active or inactive are those of the source.

Experiments:
[1] = system: DU-145; assay: Anticancer activity against human DU145 cells after 72 hrs by sulforhodamine B assay; assay type: functional; details: DU-145, 72 h
[2] = system: HCT-8; assay: Anticancer activity against human HCT8 cells after 72 hrs by sulforhodamine B assay; assay type: functional; details: HCT-8, 72 h
[3] = (§1) Upregulation of Cdt1 expression in human CL1-5 cells at 0.01 ug/mL by RT-PCR analysis after 24 to 48 hrs by Western blot; assay type: functional, cell-based
Method in brief: (§2)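 CL1-5 cells were exposed to the test agent for 24 and 48 h. Cdt1 and CDC6 protein levels were then assessed by Western blot.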

[4] = system: HT-29; assay: Anticancer activity against human HT-29 cells xenografted in athymic nude mouse assessed as median time to end point at 20 mg/kg, iv bid for 29 days; assay type: functional
Method in brief: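 Male athymic nude mice bearing HT-29 human colorectal adenocarcinoma xenografts. Drug dosed i.v./i.p. at 20 mg/kg twice daily (bid) to end of study. A vehicle-treated group served as control. The read-out was median time to endpoint (TTE) per group, with maximum group body weight loss and treatment-related deaths tracked. Significance was judged at P < 0.05.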

[5] = system: HUVEC; assay: Toxicity against HUVEC; assay type: cell-based; details: human
[6] = system: HT-29; assay: Anticancer activity against human HT-29 cells xenografted in athymic nude mouse assessed as median time to end point at 20 mg/kg, ip bid for 29 days; assay type: functional; details: route intraperitoneal
Method in brief: (§3)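 Male athymic nude mice carrying human HT-29 colorectal adenocarcinoma xenografts, with a vehicle-treated control group. Dosing was 20 mg/kg given either i.v. once daily (qd) to the end of the study or i.v./i.p. twice daily (bid) to the end. Read-outs were median time to endpoint (TTE), maximum group body weight loss and treatment-related deaths. Significance threshold was P < 0.05.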

[7] = as §1; assay type: functional, cell-based; method in brief: as §2; remark: listed apart in the source
[8] = Upregulation of Cdt1 expression in human CL1-5 cells at 0.01 ug/mL by RT-PCR analysis after 24 to 48 hrs; assay type: functional, cell-based
[9] = Toxicity against athymic nude mouse xenografted with human HT-29 cells assessed as mortality at 20 mg/kg, iv qd measured on day 12; assay type: organism-based; design: dose 20 mg/kg, route intravenous; details: in vivo, read-out: Activity; method in brief: as §3
[10] = system: KB; assay: Anticancer activity against human KB cells after 72 hrs by sulforhodamine B assay; assay type: functional
[11] = Toxicity against athymic nude mouse xenografted with human HT-29 cells assessed as mortality at 20 mg/kg, iv bid measured on day 19; assay type: organism-based; design: dose 20 mg/kg, route intravenous; details: in vivo, read-out: Activity; method in brief: as §3
[12] = Upregulation of CDC6 expression in human CL1-5 cells at 0.01 ug/mL by RT-PCR analysis after 24 to 48 hrs; assay type: functional, cell-based
[13] = system: HT-29; assay: Anticancer activity against human HT-29 cells xenografted in athymic nude mouse assessed as median time to end point at 20 mg/kg, iv qd for 29 days; assay type: functional; method in brief: as §3
[14] = system: A549; assay: Anticancer activity against human A549 cells after 72 hrs by sulforhodamine B assay; assay type: functional; details: A549, 72 h

**Q.** For `COc1ccc2c3c(c4cc(OC)c(OC)cc4c2c1)C[C@H]1COCCN1C3`, which GI50 [1] is on record?
**A.** Its GI50 is 67 nM.

**Q.** What about the GI50 [2] of the same compound?
**A.** Its GI50 is 9 nM.

**Q.** What about the Activity [3] of the same compound?
**A.** Its Activity is “inactive”.

**Q.** And the Time [4]?
**A.** Its Time is 20.9 days.

**Q.** And the GI50 [5]?
**A.** The GI50 was 320 nM.

**Q.** What about the Time [6] of the same compound?
**A.** Its Time is 20.9 days.

**Q.** What about the Activity [7] of the same compound?
**A.** Its Activity is “inactive”.

**Q.** And the Activity [8]?
**A.** Its Activity is “inactive”.

**Q.** And the mortality [9]?
**A.** The mortality was 1.1%.

**Q.** And the GI50 [10]?
**A.** Its GI50 is 37 nM.

**Q.** And the mortality [11]?
**A.** The mortality was 7.2%.

**Q.** And the Activity [12]?
**A.** The Activity was “inactive”.

**Q.** What about the Time [13] of the same compound?
**A.** The Time was 21.3 days.

**Q.** And the GI50 [14]?
**A.** Its GI50 is 23 nM.
